According to article PMC10835327 (Heliyon, 2024):

Biological target: HSA (human serum albumin) (Homo sapiens, UniProt P02768)
Assay: intrinsic fluorescence quenching, double-logarithmic plot
Assay type: binding
Details: Tris-HCl pH 7.40, 298 K, no added metal ion
In short: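 HSA (1.00 × 10−4 mol L−1) titrated stepwise with test compound dissolved in DMSO. Emission spectra recorded at 300–600 nm with excitation at 292 nm and both slits at 15 nm. Spectra taken at 291, 298, 304 and 310 K. Intensities corrected for inner-filter effect. Ka and n derived from double-logarithmic fit of intensity versus quencher concentration.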

HSA (human serum albumin), sequence (P02768 25-609): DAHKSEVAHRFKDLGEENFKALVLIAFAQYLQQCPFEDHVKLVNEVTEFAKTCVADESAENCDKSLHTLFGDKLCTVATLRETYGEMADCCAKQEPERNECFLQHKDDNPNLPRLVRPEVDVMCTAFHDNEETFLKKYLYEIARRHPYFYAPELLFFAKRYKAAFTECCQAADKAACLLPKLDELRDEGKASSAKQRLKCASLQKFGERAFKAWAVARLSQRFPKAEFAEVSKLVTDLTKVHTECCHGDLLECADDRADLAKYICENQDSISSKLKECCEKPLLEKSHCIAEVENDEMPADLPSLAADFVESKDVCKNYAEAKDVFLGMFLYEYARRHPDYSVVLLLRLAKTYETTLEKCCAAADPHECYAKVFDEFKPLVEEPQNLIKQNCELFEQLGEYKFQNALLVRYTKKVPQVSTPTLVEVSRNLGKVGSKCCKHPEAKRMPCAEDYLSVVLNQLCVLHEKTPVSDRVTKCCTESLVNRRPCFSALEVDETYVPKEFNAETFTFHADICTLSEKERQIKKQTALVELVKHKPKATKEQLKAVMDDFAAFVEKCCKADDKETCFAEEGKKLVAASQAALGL

| Ka/(L.mol^-1) (n = 1.0099) | Ka/(L.mol^-1) (n = 0.9857) | SMILES |
| --- | --- | --- |
| 8.7256 × 10^4 ±1.1863 L∙mol^−1 |  | COC(=O)/C=C/c1ccc(O)c(OC)c1 [FAM, ferulic acid methyl ester] |
|  | 2.5668 × 10^4 ±2.0417 L∙mol^−1 | COc1cc(/C=C/C(=O)O)ccc1O [FA, ferulic acid] |
